Assay results reported in ChEMBL document CHEMBL3397026, “Synthesis and structure-activity relationships of novel phenoxyacetamide inhibitors of the Pseudomonas aeruginosa type III secretion system (T3SS)” (Bioorg Med Chem, 2015).

Molecular target: not listed separately
Assay: Inhibition of T3SS-mediated secretion of an ExoS-beta-lactamase fusion protein into the culture medium in Pseudomonas aerguinosa MDM973 assessed as inhibition of nitrocefin hydrolysis by secretion assay
Set-up: species or system Pseudomonas aeruginosa
Conditions: not given
Procedure, shortened: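 ExoS-βLA fusion protein secreted by strain MDM973, detected as hydrolysis of chromogenic nitrocefin by the externalized enzyme. Absorbance read at 490 nm. Percent inhibition calculated relative to drug-free (0%) and uninduced controls (no ExoS-βLA secreted; 100%).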

`O=C(COc1ccc(Cl)cc1Cl)NCc1ccc2c(c1)OCO2` and `CC(C)(Oc1ccc(Cl)cc1Cl)C(=O)NCc1ccc2c(c1)OCO2` cannot be ordered by IC50: > 100 µM for the first, > 100 µM for the second.

`CCCC(Oc1ccc(Cl)cc1Cl)C(=O)NCc1ccc2c(c1)OCO2` (centres undefined) and `CC(C)C(Oc1ccc(Cl)cc1Cl)C(=O)NCc1ccc2c(c1)OCO2` (centres undefined) cannot be ordered by IC50: > 100 µM for the first, > 100 µM for the second.

`CC(Oc1ccc(Cl)cc1F)C(=O)NCc1ccc2c(c1)OCO2` (centres undefined) and `CC(Oc1ccc(F)cc1F)C(=O)NCc1ccc2c(c1)OCO2` (centres undefined) cannot be ordered by IC50: > 100 µM for the first, > 100 µM for the second.

`CC(Oc1ccc(C#N)cc1Cl)C(=O)NCc1ccc2c(c1)OCO2` (centres undefined) and `COc1ccc(OC(C)C(=O)NCc2ccc3c(c2)OCO3)c(Cl)c1` (centres undefined) cannot be ordered by IC50: > 100 µM for the first, > 100 µM for the second.

`CC(C(=O)NCc1ccc2c(c1)OCO2)S(=O)(=O)c1ccc(Cl)cc1Cl` (centres undefined) and `CC(Cc1ccc(Cl)cc1Cl)C(=O)NCc1ccc2c(c1)OCO2` (centres undefined) cannot be ordered by IC50: > 100 µM for the first, > 100 µM for the second.

`CC(C(=O)NCc1ccc(F)cc1)S(=O)(=O)c1ccc(Cl)cc1Cl` (centres undefined) and `CC(Cc1ccc(Cl)cc1Cl)C(=O)NCc1ccc(F)cc1` (centres undefined) cannot be ordered by IC50: > 100 µM for the first, > 100 µM for the second.

`CC(Oc1ccc(Cl)cc1Cl)C(=O)NC(C(=O)O)c1ccc(F)cc1` (centres undefined) and `CC(Oc1ccc(Cl)cc1Cl)C(=O)Nc1ccc(F)cc1` (centres undefined) cannot be ordered by IC50: > 100 µM for the first, > 100 µM for the second.

`CC(Oc1ccc(Cl)cc1Cl)C(=O)NCCCc1ccc(F)cc1` (centres undefined) and `CC(Oc1ccc(Cl)cc1Cl)C(=O)CCc1ccc(F)cc1` (centres undefined) cannot be ordered by IC50: > 100 µM for the first, > 100 µM for the second.

Going from `CC(Oc1ccc(Cl)cc1Cl)C(=O)N(C)Cc1ccc(F)cc1` (centres undefined) to `CC(Oc1ccc(Cl)cc1Cl)C(=O)OCc1ccc(F)cc1` (centres undefined), the IC50 rises from 28.5 µM to > 100 µM. The first is the more potent here.

Going from `CC(Oc1ccc(Cl)cc1Cl)C(=O)OCCc1ccc(F)cc1` (centres undefined) to `COc1ccccc1CNC(=O)C(C)Oc1ccc(Cl)cc1Cl` (centres undefined), the IC50 falls from > 100 µM to 28 µM.

In the case of `CC(Oc1ccc(Cl)cc1Cl)C(=O)NCc1ccc2sccc2c1` (centres undefined), the IC50 is reported as 6 µM.

Tested on: CHO
Assay: Cytotoxicity against CHO cells by LDH release assay
Assay type: cell-based
Conditions: Cricetulus griseus
Procedure, shortened: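 Assay run in parallel with the T3SS translocation assay, with CHO cells and compound but no P. aeruginosa. Cell death read as LDH release; CC50 derived.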

Compared with `CC(Oc1ccc(Cl)cc1Cl)C(=O)NCc1cccc2[nH]ccc12` (centres undefined), `CC(Oc1ccc(Cl)cc1Cl)C(=O)NCc1ccc2cc[nH]c2c1` (centres undefined) is 2.6-fold lower in IC50: 24 µM for the first, 9.4 µM for the second.

`CCC(Oc1ccc(Cl)cc1Cl)C(=O)NCc1ccc2c(c1)OCO2` (centres undefined) and `CC(Oc1ccc(Cl)cc1)C(=O)NCc1ccc2c(c1)OCO2` (centres undefined) are within 1.5-fold of each other in IC50: 67 µM for the first, 65 µM for the second.

Going from `CC(Oc1ccc(Cl)cc1Cl)C(=O)NCc1ccc(F)cc1` (centres undefined) to `CC(Oc1ccc(Cl)cc1Cl)C(=O)NCCc1ccc(F)cc1` (centres undefined), the IC50 falls from 59 µM to 17 µM (3.5-fold). The second is the more potent here.

Compared with `C[C@H](NC(=O)[C@@H](C)Oc1ccc(Cl)cc1Cl)c1ccc(F)cc1`, `C[C@@H](Oc1ccc(Cl)cc1Cl)C(=O)N[C@H](C)c1ccc(F)cc1` is 3-fold higher in IC50: 32 µM for the first, 97 µM for the second. The first is the more potent here.

`CC(Oc1ccc(Cl)cc1Cl)C(=O)NC1(c2ccc(F)cc2)CC1` (centres undefined) and `CC(Oc1ccc(Cl)cc1Cl)C(=O)NNc1ccc(F)cc1` (centres undefined) are within 1.5-fold of each other in IC50: 28 µM for the first, 35 µM for the second.

Compared with `CC(Oc1ccc(Cl)cc1Cl)C(=O)NNCc1ccc(F)cc1` (centres undefined), `CC(Oc1ccc(Cl)cc1Cl)C(=O)NOCc1ccc(F)cc1` (centres undefined) is 1.9-fold higher in IC50: 31 µM for the first, 59 µM for the second.

First: CC(Oc1ccc(Cl)cc1Cl)C(=O)NCc1ccccc1 (centres undefined)
Second: CC(Oc1ccc(Cl)cc1Cl)C(=O)NCc1cccc(F)c1 (centres undefined)
The IC50 of the first is 3.5-fold higher: 95 µM for the first, 27 µM for the second. The second is the more potent here.

First: CC(Oc1ccc(Cl)cc1Cl)C(=O)NCc1ccccc1F (centres undefined)
Second: CC(Oc1ccc(Cl)cc1Cl)C(=O)NCc1cc2ccccc2[nH]1 (centres undefined)
The IC50 of the first is 3.9-fold higher: 47 µM for the first, 12 µM for the second.

Going from `CC(Oc1ccc(Cl)cc1Cl)C(=O)NCc1ccc(Cl)cc1` (centres undefined) to `Cc1ccc(CNC(=O)C(C)Oc2ccc(Cl)cc2Cl)cc1` (centres undefined), the IC50 falls from 39 µM to 25 µM (1.6-fold). The second is the more potent here.

First: CC(Oc1ccc(Cl)cc1Cl)C(=O)NCc1cccc(Cl)c1 (centres undefined)
Second: Cc1cccc(CNC(=O)C(C)Oc2ccc(Cl)cc2Cl)c1 (centres undefined)
The IC50 of the first is 2.4-fold lower: 19 µM for the first, 45 µM for the second.

First: COc1ccc(CNC(=O)C(C)Oc2ccc(Cl)cc2Cl)cc1 (centres undefined)
Second: COc1ccc(CNC(=O)C(C)Oc2ccc(Cl)cc2Cl)cc1OC (centres undefined)
The IC50 of the first is 2-fold higher: 71 µM for the first, 36 µM for the second. The second is the more potent here.

Compared with `CC(Oc1ccc(Cl)cc1Cl)C(=O)NCc1ccc2sccc2c1` (centres undefined), `CC(Oc1ccc(Cl)cc1Cl)C(=O)NCc1ccc2occc2c1` (centres undefined) is 2.7-fold lower in IC50: 30 µM for the first, 11 µM for the second. The second is the more potent here.

Compared with `CC(Oc1ccc(Cl)cc1Cl)C(=O)NCc1ccc2c(ccn2C)c1` (centres undefined), `CC(Oc1ccc(Cl)cc1Cl)C(=O)NCc1cnc2[nH]ccc2c1` (centres undefined) is 3.3-fold higher in IC50: 6.3 µM for the first, 21 µM for the second.

Work on `CC[C@@H](Oc1ncc(Cl)cc1Cl)C(=O)NC(CO)c1ccc(F)cc1` (some centres undefined) yielded an IC50 of 75 µM.

Tested on: not listed separately
Assay: Inhibition of T3SS-mediated translocation in Pseudomonas aerguinosa PA99U co-expressing PcrV and PopB/PopD assessed as inhibition of ExoU-mediated lysis of co-incubated CHO cells by LDH release assay
Assay type: cell-based
Conditions: Pseudomonas aeruginosa
Procedure, shortened: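 CHO cells co-incubated with P. aeruginosa PA99U33 plus compound, with procedure otherwise per earlier work. ExoU-mediated CHO lysis read out as LDH release. A parallel run without bacteria gave CHO cytotoxicity (CC50).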

Compound `CC(Oc1ccc(Cl)cc1Cl)C(=O)NCc1ccc2sccc2c1` (centres undefined) has an IC50 of 5.3 µM.
